Published values pooled from the literature.
Each line is one published result; the experiments were not run side by side.
Adora2a: Adenosine receptor A2a (Adora2a, Rattus norvegicus, UniProt P30543)
Sterol carrier protein 2: Sterol carrier protein 2 (Aedes aegypti, UniProt Q86PR3)

| SMILES | target | test | setting | endpoint | result |
| --- | --- | --- | --- | --- | --- |
| Cc1cc(Nc2cc3ncccc3c(N[C@@H]3C[C@H]4CC[C@@H](C3)N4CCC#N)n2)n[nH]1 | Mitogen-activated protein kinase kinase kinase 9 (MAP3K9, Homo sapiens, UniProt P80192) | binding, competition with immobilised ligand | – | Kd | 0.054 µM |
| N[C@@H](CCC(=O)O)C(=O)O | Metabotropic glutamate receptor 4 (Grm4, Rattus norvegicus, UniProt P31423) | ion flux, agonist | – | EC50 | 7.9 µM |
| C=CN1CCCn2c1nc1c2c(=O)n(C)c(=O)n1C | Adora2a | ligand displacement, radioligand | cell membranes | Ki | > 25 µM |
| O=C(/C=C/c1ccc(O)cc1)/C=C/c1ccc(O)cc1 | Sterol carrier protein 2 | ligand displacement, fluorescence | – | EC50 | 2.38 µM |
| CCCCCC(C)N1CCCn2c1nc1c2c(=O)n(C)c(=O)n1C (centres unmarked) | Adora2a | ligand displacement, radioligand | cell membranes | Ki | 2.38 µM |
| CCCN1CCN(c2ccc(-c3cncc(Cl)c3N3CCC4(CCNC4=O)CC3)cc2)CC1 | E3 ubiquitin-protein ligase NEDD4 (Homo sapiens, UniProt P46934) | cell-free assay | lysate | Kd | 18.4 µM |
| CCCCCCCCCCCCCCCC(=O)OC[C@H](COP(=O)(O)OC1[C@H](O)[C@H](O)C(OP(=O)(O)O)[C@H](O)[C@H]1O)OC(=O)CCCCCCCCCCCCCCC (some centres unmarked) | SHC-transforming protein 1 (Homo sapiens, UniProt P29353) | binding, fluorescence | – | Kd | 4.1 µM |
| CN1CCN(c2ccc(Nc3ncc4cc(C#N)c(=O)n(C5CCCC5)c4n3)cc2)CC1 | Calcium/calmodulin-dependent protein kinase type II subunit delta (CAMK2D, Homo sapiens, UniProt Q13557) | enzyme activity, inhibitor | – | IC50 | 1.6 µM |
| CCCS(=O)(=O)Nc1ccc(F)c(C(=O)c2c[nH]c3ncc(-c4ccc(Cl)cc4)cc23)c1F | Mitogen-activated protein kinase kinase kinase 20, non-phosphorylated (MAP3K20, Homo sapiens, UniProt Q9NYL2) | binding, ITC | – | Kd | 0.029 µM |
| Cc1cnc(-c2ccc(-c3ccc(NC(=O)Nc4c(F)cc(F)cc4F)cc3F)c3c2C(=O)NC3)[nH]1 | BDNF/NT-3 growth factors receptor (NTRK2, Homo sapiens, UniProt Q16620) | binding, competition with immobilised ligand | – | Kd | 0.0045 µM |
| O=C1/C(=C/c2ccco2)CCC/C1=C\c1ccco1 | Sterol carrier protein 2 | ligand displacement, fluorescence | – | EC50 | 62.9 µM |
